Mdm2-MdmX inh = human Mdm2/MdmX binding inhibition. actives 3% (n = 330,000). inhibition, % at 8 µM. AID 485346. SaOS-2 split-luciferase Mdm2/MdmX complementation, luminescence;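 active = inhibition of at least 50% at 8 µM in the primary screen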
Exocytosis inh = lytic granule exocytosis inhibition. inhibition, % at 10 µM. TALL-104 LAMP-1 surface exposure, flow cytometry; cells stimulated with thapsigargin and PMA. AID 651702. actives 0.66% (n = 360,000);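 active = inhibition above about 55%, limit read from the data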
UPR CHOP act = activators of apoptotic arm of unfolded protein response (CHOP); CHO-CHOP luciferase reporter, UPR activation, luminescence; percent of tunicamycin response over DMSO baseline; activation, % at 10 µM; AID 449763; actives 0.34% (n = 330,000);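 active = at 10 µM dose, activation of 40% or more, normalized to positive control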;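 also: 100% = tunicamycin at 10 µg/mL and 0% = DMSO alone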
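System: CHO-CHOP luciferase reporter cell line | Buffer or medium: F12 medium containing 10% fetal bovine serum | Doses: One dose, 10 µM in 0.5% DMSO | Times: 6 h compound exposure at 37 °C after overnight seeding | Signal: Luciferase luminescence | Read-out: % activation vs tunicamycin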
UPR XBP1 act = activators of adaptive arm of unfolded protein response (XBP1); CHO-XBP1 luciferase reporter, IRE1-XBP1 UPR activation, luminescence; percent of tunicamycin response, DMSO as zero; activation, % at 20 µM; actives 0.33% (n = 330,000);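 active = versus positive control, 20 µM dose yields 30% or more activation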;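 also: 100% = tunicamycin at 10 µg/mL and 0% = DMSO only wells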
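Material: CHO-XBP1 cells stably carrying IRE1-XBP1-driven luciferase reporter / Amount: 1000 cells per well / Compound: 20 µM, 1% DMSO / Times: 6 h treatment, 37 °C / Detection: luciferase luminescence / Measure: % activation of reporter signal versus tunicamycin and DMSO controls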
ABHD5 PLIN5 PPI = blocks binding of human ABHD5 to perilipin-5. inhibition, % at 4 µM. actives 0.78% (n = 360,000). Split G. princeps luciferase complementation, luminescence, 4 h;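 active = inhibition above the mean inhibition across every tested compound plus 3 SD, cut at about 22% in these data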;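 also: 0% = DMSO only wells and the 100% control is not disclosed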
Mdm2-MdmX conf = confirmation of human Mdm2/MdmX interaction inhibitors | shares compounds with Mdm2-MdmX inh | Mdm2-MdmX binding, luminescent assay | inhibition, % at 8 µM | actives 55% (n = 10,000) | AID 489028; in the data active = inhibition above about 40%
FLuc counter = inhibits full-length luciferase, flagging false Mdm2/MdmX hits | shares compounds with Mdm2-MdmX inh | SaOS-2 full-length luciferase counterscreen, luminescence | inhibition, % at 8 µM | actives 77% (n = 6,200) | AID 504607;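 active = mean inhibition at 8 µM reaching about 37%, which flags the compound as non-specific, limit read from the data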;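 also: p53-null SaOS-2 cells with luciferase driven by a doxycycline-inducible promoter; compound on cells about two nights before reading with doxycycline added after day one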
Starred values were filed as active, the others as inactive; x = no result given. A selection: hits, their analogues and other compounds. The true share with any hit is near 4%.

SMILES	Mdm2-MdmX inh	Exocytosis inh	UPR CHOP act	UPR XBP1 act	ABHD5 PLIN5 PPI	Mdm2-MdmX conf	FLuc counter
COc1ccc(C(=O)Nc2cccc(/C(C)=N/NC(=O)c3ccc([N+](=O)[O-])c(C)c3)c2)cc1OC	56*	3	3	1	1	-25	x
CN1CCN(C(=O)CCCN2C(=O)/C(=C/c3cccc(Br)c3)SC2=S)CC1	63*	39	1	4	2	31	29
O=C(CC1C[C@H](C(=O)N2CCCCC2)[C@@]2(CCc3ccccc3)c3[nH]c4ccccc4c3CCN2C1=O)NCc1ccco1 (stereo not given in full)	52*	-3	6	1	-1	18	x
COc1ccc(Nc2c3c(nc4ccccc24)CCC3)c(OC)c1	47	38	-1	0	-8	x	x
COC(=O)CC1COc2ccccc2N1S(=O)(=O)c1ccc(Br)cc1 (stereo not given)	-11	-1	0	-4	-3	x	x
CC1CCN(S(=O)(=O)c2ccc(C(=O)Nc3nnc(-c4ccco4)o3)cc2)CC1	54*	-5	3	-3	9	48*	34
CCOC(=O)C1CCCN(CC(=O)Nc2nccs2)C1 (stereo not given)	14	-1	1	-3	-3	x	x
C/C(=N\NC(=O)c1nnn(-c2nonc2N)c1-c1ccccc1)c1ccccc1O	82*	30	-1	-3	-1	84*	51*
O=C(/C=C/c1cccc([N+](=O)[O-])c1)Nc1ccc(NC(=O)c2cccs2)cc1	85*	3	1	-1	-7	3	x
Cc1cc(N/N=C/c2ccc(O)cc2)c2cccc(C)c2n1	66*	31	2	-4	1	4	x
Cc1c(/C=N/NC(=O)c2ccc3c(c2)OCO3)cnn1C	4	-2	1	1	5	x	x
COc1ccc(Oc2nc3c(c(=O)n(C)c(=O)n3C)n2C)cc1	37	-10	2	-3	-3	x	x
CCOc1ccc2[nH]c3c(NCCc4ccc(OC)c(OC)c4)ncnc3c2c1	30	55	3	1	2	x	x
O=C1C=CC(=O)N1c1ccc(-c2nc3ccccc3o2)cc1	x	17	x	x	8	x	x
CCOC(=O)c1c(N2C(=O)Nc3ccccc3N2O)sc2c1CCCCC2	8	2	2	0	0	x	x
COc1ccc(N(CC(=O)Nc2ccc(OC)c(OC)c2)S(=O)(=O)c2ccccc2)cc1Cl	24	32	3	-3	1	x	x
COc1ccc(N(CC(=O)Nc2ccc3c(c2)OCO3)S(=O)(=O)c2ccc(C)cc2)cc1OC	-5	8	1	-3	6	x	x
Cc1ccc(S(=O)(=O)Nc2ccc(Nc3ccccc3)cc2)cc1	16	-1	6	1	-4	x	x
N=c1n(CCN2CCCC2)c2ccccc2n1CC(O)c1ccco1 (stereo not given)	-7	0	-3	3	3	x	x
CCC1=Nc2cc(C(=O)NCC3CCCO3)ccc2Sc2ccc(Br)cc21 (stereo not given)	43	4	0	-2	3	x	x
CCN(CC)CCn1nc(C)nc1-c1ccccc1O	5	-4	-1	-1	-2	x	x
O=C(Nc1ccc(Cl)c(S(=O)(=O)N2CCOCC2)c1)c1ccc(OCC2CCCO2)cc1 (stereo not given)	75*	94*	1	-4	-2	65*	60*
COc1ccc(N/C(N)=N/c2nc(CSc3nnc(C)s3)cc(=O)[nH]2)cc1	52*	-2	0	0	2	65*	65*
O=C1NC(=S)N/C1=C/c1cc2c(cc1[N+](=O)[O-])OCO2	55*	-4	2	-4	-2	29	x
C=CC[C@@H](CC(=O)N[C@H](CO)Cc1ccccc1)C(=O)N[C@@H](COC(=O)[C@@H](CC=C)Cc1ccc(F)cc1)Cc1ccccc1	70*	4	3	3	2	16	x
SMILES	Mdm2-MdmX inh	Exocytosis inh	UPR CHOP act	UPR XBP1 act	ABHD5 PLIN5 PPI	Mdm2-MdmX conf	FLuc counter
CC(=O)Nc1ccc(NC(=O)C(=O)c2cn(CC(=O)N3CCCC3)c3ccccc23)cc1	15	4	2	-1	-3	x	x
CCOc1cc(N2CCOCC2)c(OCC)cc1NC(=O)COc1ncnc2ccccc12	4	2	0	2	-1	x	x
CCCN(C(=O)CSc1nc(C2CC2)n(-c2ccccc2)n1)C1CCS(=O)(=O)C1 (stereo not given)	15	0	-1	7	4	x	x
N/C(=N\OC(=O)C12CC3CC(CC(C3)C1)C2)c1cccnc1	71*	1	4	0	4	2	x
O=[N+]([O-])c1ccc(NC(=S)NCCc2ccc(Cl)cc2)cc1	93*	7	-1	-8	-9	81*	46*
Cc1cccc(C)c1NC(=O)CN1C(=O)S/C(=C\c2cccn2C)C1=O	80*	0	1	-1	-4	2	x
COc1ccc(Nc2nc(C)cc(-c3cc(-c4ccccc4)on3)n2)cc1	68*	-7	4	5	2	50*	83*
COc1ccc(-c2csc(NC(=S)NC(=O)c3cccs3)n2)cc1OC	41	4	4	2	-4	x	x
CCN(Cc1ccccc1)C(=O)COC(=O)CNC(=O)c1ccc(C)s1	21	-2	-1	-3	2	x	x
Clc1ccc(Cn2cc(/C=N/n3cnnc3)c3ccccc32)c(Cl)c1	57*	1	0	1	-1	0	x
O=C(CCCCCCC(=O)Nc1ccccc1)NO	50*	-10	2	20	-1	34	x
CC(C)N(CCNC(=O)C1CCN(S(=O)(=O)N2CCOCC2)CC1)Cc1ccccc1	-8	0	-3	-1	-2	x	x
O=C(NC(NC(=S)Nc1c(Cl)cc(Cl)cc1Cl)C(Cl)(Cl)Cl)OCc1ccccc1 (stereo not given)	86*	9	2	14	-4	57*	56*

Screening data deposited in PubChem by several laboratories.
